Measured values taken from ChEMBL document CHEMBL5321283, “Structure-Activity Relationships of the Antimicrobial Peptide Natural Product Apidaecin” (J Med Chem, 2023).
Converted amounts (≈) assume the structure as drawn. The source made the active and inactive calls. The calls are words filed in the database; no cut-off is given here. Where a SMILES comes first, the peptide text is derived from it. [ ]: non-standard residue; d: D form. The star is where a group is joined. Orn(α-tetramethylguanidino) = CN(C)C(=N[C@@H](CCCN)C(=O)*)N(C)C; Phe(4-F) = N[C@@H](Cc1ccc(F)cc1)C(=O)O; Arg(Me) = CNC(=N)NCCC[C@H](N)C(=O)O; Hyp = O=C(O)[C@@H]1C[C@@H](O)CN1; NMeL = CN[C@@H](CC(C)C)C(=O)O; dLeu(ol) = CC(C)C[C@@H](N)CO

Legend:
Escherichia coli [1] = assay: Antibacterial activity against Escherichia coli BL21 harboring sbmA mutant assessed as bacterial growth inhibition by broth microdilution assay; assay type: functional
Escherichia coli [2] = assay: Induction of stop-codon readthrough in Escherichia coli BL21 carrying pRXG (UGA) reporter incubated for 18 hrs by imaging analysis; assay type: functional
Outline: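 Lawn spread on M9 agar with 0.2 mM IPTG and kanamycin, then dried. 2 μL drops of 0.2 mM peptide applied; 1 μL chloramphenicol (1 mg/mL) as negative control. ~18 h, 37 °C; RFP (Cy3) and GFP (Cy2) imaged.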

[3] = Stability in human plasma assessed as parent compound remaining measured after 2 hrs; assay type: ADME, cell-free; settings: read-out: Stability
Escherichia coli [4] = assay: Antibacterial activity against Escherichia coli BL21 harboring RF2 (R262C) mutant assessed as bacterial growth inhibition by broth microdilution assay; assay type: functional
Escherichia coli [5] = assay: Antibacterial activity against Escherichia coli BL21 harboring RF2 (Q280L) mutant assessed as bacterial growth inhibition by broth microdilution assay; assay type: functional
Escherichia coli [6] = assay: Potency index, ratio of Api-137 MIC to test compound MIC for antibacterial activity against Escherichia coli BL21 assessed as bacterial growth inhibition by broth microdilution assay; assay type: functional
Escherichia coli [7] = assay: Antibacterial activity against Escherichia coli BL21 assessed as bacterial growth inhibition by broth microdilution assay; assay type: functional

Structure (SMILES)	MIC (Escherichia coli [1])	Activity (Escherichia coli [2])	remaining at 2 h [3]	MIC (Escherichia coli [4])	MIC (Escherichia coli [5])	Ratio (Escherichia coli [6])	MIC (Escherichia coli [7])
CC[C@H](C)[C@H](NC(=O)[C@H](Cc1ccc(O)cc1)NC(=O)[C@@H](NC(=O)[C@@H]1CCCN1C(=O)[C@H](CCCNC(=N)N)NC(=O)[C@H](CC(N)=O)NC(=O)[C@H](CC(N)=O)NC(=O)[C@H](CCCN)N=C(N(C)C)N(C)C)C(C)C)C(=O)N1CCC[C@H]1C(=O)N[C@@H](CCCNC(=N)N)C(=O)N1CCC[C@H]1C(=O)N[C@@H](CCCNC(=N)N)C(=O)N1CCC[C@H]1C(=O)N1CCC[C@H]1C(=O)N[C@@H](Cc1c[nH]cn1)C(=O)N1CCC[C@H]1C(=O)N[C@@H](CCCNC(=N)N)C(=O)N(C)[C@@H](CC(C)C)C(=O)O ({Orn(α-tetramethylguanidino)}-NNRPVYIPRPRPPHPR[NMeL]-OH)	> 25 µM	Active	~80%	> 25 µM			
CC[C@H](C)[C@H](NC(=O)[C@H](Cc1ccc(O)cc1)NC(=O)[C@@H](NC(=O)[C@@H]1CCCN1C(=O)[C@H](CCCNC(=N)N)NC(=O)[C@H](CC(N)=O)NC(=O)[C@H](CC(N)=O)NC(=O)[C@H](CCCN)N=C(N(C)C)N(C)C)C(C)C)C(=O)N1CCC[C@H]1C(=O)N[C@@H](CCCNC(=N)N)C(=O)N1CCC[C@H]1C(=O)N[C@@H](CCCNC(=N)N)C(=O)N1CCC[C@H]1C(=O)N1CCC[C@H]1C(=O)N[C@@H](Cc1c[nH]cn1)C(=O)N1CCC[C@H]1C(=O)N[C@@H](CCCNC(=N)NC)C(=O)N[C@@H](CC(C)C)C(=O)O ({Orn(α-tetramethylguanidino)}-NNRPVYIPRPRPPHP[Arg(Me)]L-OH)	> 25 µM	Active		> 25 µM	25 µM (≈ 57.6 µg/mL)	1	0.3 µM (≈ 0.692 µg/mL)
CC[C@H](C)[C@H](NC(=O)[C@H](Cc1ccc(F)cc1)NC(=O)[C@@H](NC(=O)[C@@H]1C[C@@H](O)CN1C(=O)[C@H](CCCNC(=N)N)NC(=O)[C@H](CC(N)=O)NC(=O)[C@H](CC(N)=O)NC(=O)[C@H](CCCN)N=C(N(C)C)N(C)C)C(C)C)C(=O)N1CCC[C@H]1C(=O)N[C@@H](CCCNC(=N)N)C(=O)N1CCC[C@H]1C(=O)N[C@@H](CCCNC(=N)N)C(=O)N1CCC[C@H]1C(=O)N1CCC[C@H]1C(=O)N[C@@H](Cc1c[nH]cn1)C(=O)N1CCC[C@H]1C(=O)N[C@@H](CCCNC(=N)NC)C(=O)N(C)[C@@H](CC(C)C)C(=O)O ({Orn(α-tetramethylguanidino)}-NNR[Hyp]V[Phe(4-F)]IPRPRPPHP[Arg(Me)][NMeL]-OH)	> 25 µM	Active	~80%	6.2 µM (≈ 14.5 µg/mL)			
CC[C@H](C)[C@H](NC(=O)[C@H](Cc1ccc(O)cc1)NC(=O)[C@@H](NC(=O)[C@@H]1CCCN1C(=O)[C@H](CCCNC(=N)N)NC(=O)[C@H](CC(N)=O)NC(=O)[C@H](CC(N)=O)NC(=O)[C@H](CCCN)N=C(N(C)C)N(C)C)C(C)C)C(=O)N1CCC[C@H]1C(=O)N[C@@H](CCCNC(=N)N)C(=O)N1CCC[C@H]1C(=O)N[C@@H](CCCNC(=N)N)C(=O)N1CCC[C@H]1C(=O)N1CCC[C@H]1C(=O)N[C@@H](Cc1c[nH]cn1)C(=O)N1CCC[C@H]1C(=O)N[C@@H](CCCNC(=N)N)C(=O)N[C@@H](CC(C)C)C(=O)O ({Orn(α-tetramethylguanidino)}-NNRPVYIPRPRPPHPRL-OH)	> 25 µM		~80%	> 25 µM	> 25 µM	1	0.16 µM (≈ 0.367 µg/mL)
CC[C@H](C)[C@H](NC(=O)[C@H](Cc1ccc(O)cc1)NC(=O)[C@@H](NC(=O)[C@@H]1CCCN1C(=O)[C@H](CCCNC(=N)N)NC(=O)[C@H](CC(N)=O)NC(=O)[C@H](CC(N)=O)NC(=O)[C@H](CCCN)N=C(N(C)C)N(C)C)C(C)C)C(=O)N1CCC[C@H]1C(=O)N[C@@H](CCCNC(=N)N)C(=O)N1CCC[C@H]1C(=O)N[C@@H](CCCNC(=N)N)C(=O)N1C[C@H](O)C[C@H]1C(=O)N1CCC[C@H]1C(=O)N[C@@H](Cc1c[nH]cn1)C(=O)N1CCC[C@H]1C(=O)N[C@@H](CCCNC(=N)N)C(=O)N[C@@H](CC(C)C)C(=O)O ({Orn(α-tetramethylguanidino)}-NNRPVYIPRPR[Hyp]PHPRL-OH)						2	0.16 µM (≈ 0.369 µg/mL)
CC[C@H](C)[C@H](NC(=O)[C@H](Cc1ccc(O)cc1)NC(=O)[C@@H](NC(=O)[C@@H]1CCCN1C(=O)[C@H](CCCNC(=N)N)NC(=O)[C@H](CC(N)=O)NC(=O)[C@H](CC(N)=O)NC(=O)[C@H](CCCN)N=C(N(C)C)N(C)C)C(C)C)C(=O)N1CCC[C@H]1C(=O)N[C@@H](CCCNC(=N)N)C(=O)N1CCC[C@H]1C(=O)N[C@@H](CCCNC(=N)N)C(=O)N1CCC[C@H]1C(=O)N1CCC[C@H]1C(=O)N[C@@H](Cc1c[nH]cn1)C(=O)N1CCC[C@H]1C(=O)N[C@@H](CCCNC(=N)N)C(=O)N[C@H](CO)Cc1ccccc1						32	5 µM (≈ 11.6 µg/mL)
CC[C@H](C)[C@H](NC(=O)[C@H](Cc1ccc(O)cc1)NC(=O)[C@@H](NC(=O)[C@@H]1CCCN1C(=O)[C@H](CCCNC(=N)N)NC(=O)[C@H](CC(N)=O)NC(=O)[C@H](CC(N)=O)NC(=O)[C@H](CCCN)N=C(N(C)C)N(C)C)C(C)C)C(=O)N1CCC[C@H]1C(=O)N[C@@H](CCCNC(=N)N)C(=O)N1CCC[C@H]1C(=O)N[C@@H](CCCNC(=N)N)C(=O)N1CCC[C@H]1C(=O)N1CCC[C@H]1C(=O)N[C@@H](Cc1c[nH]cn1)C(=O)N1CCC[C@H]1C(=O)N[C@@H](CCCNC(=N)N)C(=O)N[C@@H](CO)CC(C)C ({Orn(α-tetramethylguanidino)}-NNRPVYIPRPRPPHPR[dLeu(ol)])						62	10 µM (≈ 22.8 µg/mL)
